Assay: Toxicity liver stage against HepG2, at 10uM
Format: cell-based
Set-up: test concentration 10 uM, cell line HepG2-A16-CD81EGFP
Details: human, HepG2-A16-CD81EGFP cells; read-out: INHIBITION
Summary of the method: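 Uninfected HepG2-A16-CD81EGFP cells, 3 × 10^3 per well, 1536-well, plated on prespotted compound at 10 μM final, parasite-free screening media added to match infected plates; puromycin 10 μM positive, DMSO 0.5% negative; run in parallel with 48 h PbLuc assay at 37 °C, 5% CO2; viability by CellTiter-Glo luminescence, normalized to controls.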

| Compound | cytotoxicity at 10 µM [%] |
| --- | --- |
| O=C(CC1CC1)N1CCC2(CCCN(c3ncccn3)C2)CC1 | -71 |
| Cc1cc(C)n(C2CN(CC(O)Cn3cccn3)C2)n1 (stereo unspecified) | -5.09 |
| CCCN(CCO)C(=O)C1CCC(=O)N(Cc2ccc(Cl)cc2)C1 (stereo unspecified) | 10.4 |
| O=S(=O)(Cc1ccccc1F)N1CCCC1c1nnc2n1CCCCC2 (stereo unspecified) | 7.17 |
| Cc1ccc(CNC(=O)C2CCN(C(=O)C(C)C)CC2)n1C | 5.71 |
| COCC1CCN(S(=O)(=O)NCC2COc3ccccc3C2)CC1 (stereo unspecified) | 7.64 |
| Cc1ccsc1C(=O)N1CC(C(=O)NC(C)C)C2(CCOCC2)C1 (stereo unspecified) | -1.49 |
| O=C(NCCNc1ncccn1)NCCc1c(F)cccc1F | 7.49 |
| Cn1ccnc1CN1C[C@@H](CN2CCCC2)[C@@H](CO)C1 | 4.34 |
| COc1c(C2CCCN2Cc2nccn2C)c(C)nn1C (stereo unspecified) | 3.06 |
| CCc1ccc(C2CCCCCN2C(=O)CNC(=O)NC2CC2)o1 (stereo unspecified) | 0.0456 |
| OCCNc1cc(-c2ccncc2)ncn1 | -7.88 |
| COC1CN(C(=O)OCC(C)C)CCC(=O)N(C)c2ccccc21 (stereo unspecified) | -0.321 |
| CCOC(=O)c1ccc(CNC(=O)c2ccon2)o1 | 8.64 |
| COCCN(C)C(=O)c1nc2c(s1)CCCN2C(=O)C1CC1 | -143 |
| COC(=O)c1cc2n(n1)CCN(C(=O)c1csc(CN(C)C)n1)C2 | -8.44 |
| CC(C)(C)OC(=O)NCC1CCCCN1Cc1cccnc1 (stereo unspecified) | -0.502 |
| CC(C)NC(=O)CCCn1cnc2ccccc2c1=O | 15.2 |
| CCN1CCC2(CC1)CC(NC(=O)c1csnn1)c1ccccc1O2 (stereo unspecified) | -116 |
| COCCN1C[C@H]2CN(C(=O)C3CC3)CCN2C1=O | 7.37 |
| CCN(Cc1cnn(C)c1)S(=O)(=O)N1CCCC1c1ccco1 (stereo unspecified) | -3.55 |
| CN(C)S(=O)(=O)N1CCO[C@H]2[C@H](Oc3cccnc3)CC[C@@H]21 | 4.64 |
| Cc1cc(C)n(CC2CCCN2CCCS(N)(=O)=O)n1 (stereo unspecified) | -4.1 |

| Compound | cytotoxicity at 10 µM [%] |
| --- | --- |
| c1cncc(O[C@H]2CC[C@H]3[C@H]2OCCN3C2CCCC2)c1 | -6.05 |
| COc1ccccc1CN1C(=O)O[C@@H]2CN(c3nc(C)cnc3C)C[C@@H]21 | 1.06 |
| O=C(NCc1ccccc1)N1CCC2(CC(=O)N(c3ccsc3)C2)C1 (stereo unspecified) | -9.64 |
| CC(C)n1c(C2CCCN(Cc3ccnn3C)C2)nc2ccccc21 (stereo unspecified) | -0.0273 |
| COc1ccc(-c2nnc(SC(C)C(=O)NC(C)(C)C)[nH]2)c(OC)c1 (stereo unspecified) | 66.5 |
| O=c1cc(C2CCNCC2)nc(CCCc2ccccc2)[nH]1 | 2.03 |
| CC(C)(O)C1CCCN(C(=O)Nc2nc(-c3ccccc3)ns2)C1 (stereo unspecified) | -137 |
| Cn1cc(CN2CCC(CCC(=O)NC3CC3)CC2)cn1 | 9.27 |
| c1ccc2c(c1)N(CC1CCOC1)CC21CCN(c2cnccn2)CC1 (stereo unspecified) | -94.7 |
| O=C(CN(Cc1cccs1)C1CCS(=O)(=O)C1)NCCc1cccs1 (stereo unspecified) | -11.5 |
| CC1(NC(=O)Cc2csc(-c3ccccc3Cl)n2)CCS(=O)(=O)C1 (stereo unspecified) | -9.81 |
| Cc1nn(C)c2c(NCc3cccnc3)nc(C(C)C)nc12 | 10.5 |
| Cc1cnn(CC2CCCCN2C(=O)c2ccc3[nH]c(=O)[nH]c3c2)c1 (stereo unspecified) | 5.8 |
| CC[C@H]1COCCN1C(=O)CCCn1nnc(-c2ccc(F)cc2)n1 | 13.4 |
| CCOCC(=O)N1C[C@@H](O)[C@H](NC(C)=O)C1 | -4.48 |
| Cn1ccc2c(-c3ccc(NCCO)nn3)ccnc21 | -5.56 |
| CN1CCN(c2ccc(F)cc2NC(=O)NCC[S+](C)[O-])CC1 (stereo unspecified) | -10.7 |
| CC(=O)NCCNC(=O)Nc1ccc(Br)cc1C(C)C | 6.54 |
| O=S(=O)(Cc1ccccc1Cl)NC(CO)c1ccco1 (stereo unspecified) | -6.86 |
| COc1ccccc1OC1CCN(C(=O)c2cccc(O)c2C)CC1 | 12.5 |
| CC(=O)Nc1ccc(CNCC(O)c2ccc(Cl)cc2)cc1 (stereo unspecified) | -8.74 |
| O=C(Cn1nc(Br)nc1Br)N1CCCCC1 | -4.38 |
| N#Cc1ccc(NCC(=O)Nc2ccn(Cc3cccnc3)n2)cc1 | -11.2 |

| Compound | cytotoxicity at 10 µM [%] |
| --- | --- |
| CC1CCCN(c2ncc(C(=O)NCc3ccc(F)c(Cl)c3)c(N)n2)C1 (stereo unspecified) | -2.83 |
| CCCc1nc(C)c(C(=O)NCC2CCN(C3CC3)C2)s1 (stereo unspecified) | -9.34 |
| Cn1ncc2c1C(COCC1CC1)CN(S(C)(=O)=O)C2 (stereo unspecified) | -73.6 |
| COc1ccc(CN(C)CC(=O)Nc2ccc3[nH]c(=O)[nH]c3c2)cc1F | 5.97 |
| O=C(CN1CCCc2c(F)cc(Br)cc21)N1CCCC1 | -1.26 |
| Cc1ccc(C(=O)N2CCSCC2)cc1NC(=O)NCCO | -9.64 |
| CC(OCC1CC1)C(=O)NCCC(=O)Nc1ccccn1 (stereo unspecified) | -5.72 |
| Nc1nccnc1C1CN(Cc2ccc(OCC(=O)O)cc2)CCO1 (stereo unspecified) | -2.11 |
| Cc1nn(C)c(C)c1CNCc1ccc(N2CCOCC2)nc1 | 3.68 |
| O=C(C[S+]([O-])C1CCCC1)NCCOc1cccc(Cl)c1 (stereo unspecified) | -143 |
| COc1ccc2c(c1)CN(c1cc(N3CCCC3CO)ncn1)CC2 (stereo unspecified) | -4.16 |
| COc1c(CNC2(c3ccc(Cl)cc3)CCC2)c(C)nn1C | 4.22 |
| Cc1noc2ncc(C(=O)NCC3CCCO3)cc12 (stereo unspecified) | -10.2 |
| Cc1cnn(CC2CCCCN2C(=O)CC(F)(F)F)c1 (stereo unspecified) | -11.5 |
| CCc1cc(N2CCC(N3CCSCC3)CC2)n2nccc2n1 | 0.998 |
| Cc1nccn1C1CCCN(C(=O)c2ccc3cc[nH]c3c2)C1 (stereo unspecified) | -9.69 |
| Cc1cc2ccccc2n1CCC(=O)NCc1ncc[nH]1 | 4.37 |
| O=C(c1cscn1)N1CCc2c(COCC3CC3)cncc2C1 | -105 |
| Cn1cnc2c1CCN(CCCOc1ccc(C#N)cc1)C2 | -12.4 |
| O=C(NCCCC(=O)N1Cc2ccccc2C1)NCc1cccnc1 | 11.9 |
| N#Cc1cccnc1N1CCC(C2CCCCCN2C(=O)C2CC2)CC1 (stereo unspecified) | 1.95 |
| CC1=Nc2c(c(O)nn2C(C)C)C(c2cn(C)nc2C)S1 (stereo unspecified) | -3.53 |
| O=C(CN1CCOCC1)N1CCC2(CCCN(C3CCOCC3)C2=O)C1 (stereo unspecified) | -129 |

| Compound | cytotoxicity at 10 µM [%] |
| --- | --- |
| Cc1occc1C(=O)N1CCCC1c1ccc(C(=O)N2CCOCC2)s1 (stereo unspecified) | -143 |
| O=C(NCc1cc[nH]n1)N1CCN(c2ccccc2Cl)CC1 | -2.82 |
| CCn1ccnc1CN1CCCC1Cn1cc(C)cn1 (stereo unspecified) | -14.3 |
| Cc1nn(C)c2cnn(Cc3ccc(C(=O)NCC4CC4)o3)c12 | 6.06 |
| CNc1cc(C2CN(Cc3csc(C)n3)CCO2)nc(C)n1 (stereo unspecified) | -1.6 |
| CN(C)CCOCc1cncc2c1CCN(C1CCOCC1)C2 | 4.62 |
| NC(=O)NC(=O)CCN(Cc1ccccc1)CC1CCOCC1 | -1.86 |
| Cn1nccc1C1CCN(CC(O)c2cccc(F)c2)CC1 (stereo unspecified) | -11.8 |
| CNC(=O)c1ccc(NC(=O)NC(C)CCc2cccn2C)c(C)c1 (stereo unspecified) | 3.75 |
| CC(CNC(=O)N1CCC(CO)CC1)Cc1cccs1 (stereo unspecified) | -8.52 |
| COc1ccc(C(=O)Nc2cnn(CC(=O)NC3CCCC3)c2)c(O)c1 | -14.8 |
| CC(C)CN1C(=O)C2(CCCC2)NC1c1cn(C)c(=O)n(C)c1=O (stereo unspecified) | 2.8 |
| Nc1nc2nc(C3CCCN(C(=O)c4cncs4)C3)ccc2s1 (stereo unspecified) | -19.1 |
| CN1Cc2ccccc2CC2(CCN(C(=O)N3CCOCC3)CC2)C1=O | 1.02 |
| Fc1cccc(Cl)c1CN1CCC(c2n[nH]c3ncccc23)CC1 | -13.7 |
| COc1cccc(-c2cccc(N3CCC(N[C@@H]4CCOC4)CC3)c2)c1 | -12.7 |
| Cc1ccccc1Cn1cnc2oc(C)c(C(=O)O)c2c1=O | -1.49 |
| CC(C)c1nc(C2CCCN2CC(=O)N2CCc3ccccc32)no1 (stereo unspecified) | -5.84 |
| CC(C)c1nccn1Cc1cc(C(=O)NCC(C)n2ccnc2)n[nH]1 (stereo unspecified) | -0.419 |
| Cc1nccnc1N1C[C@H]2CN(C3CCOCC3)C[C@@]2(C(=O)O)C1 | -6.93 |
| COc1cccc(OC)c1C(=O)N1C[C@@H](CN(C)C)[C@@H](CO)C1 | -4.51 |
| Cc1ccc(CN2CC[C@H]3OCC[C@@]3(COCC(=O)N(C)C)C2)s1 | -97.8 |
| Cc1nnc2n1CCN(C(=O)CN1C(=O)CSc3ccccc31)C2 | 0.442 |

| Compound | cytotoxicity at 10 µM [%] |
| --- | --- |
| COc1cccc(-c2nc(C)c(C(=O)NCCC(=O)O)s2)c1 | 8.69 |
| Cc1cc(CNc2cc(Cl)ccc2C)no1 | -7.01 |
| CCN(CC)C(=O)N1CCN(Cc2cnc(C)nc2)[C@H]2CS(=O)(=O)C[C@H]21 | -8.84 |
| CN1CC(Nc2ccc(Br)cc2C#N)CCC1=O (stereo unspecified) | 8.25 |
| CCOC(C)c1noc(CN2CCNCC2)n1 (stereo unspecified) | 1.03 |
| Cc1cccc(CC2CCCN(C(=O)Cc3csc(C)n3)C2)n1 (stereo unspecified) | -26.5 |
| COc1cccc([C@H]2CN(C(C)=O)[C@@H]3CCN(Cc4ccsc4)C[C@H]23)c1 | -9.19 |
| CC(=O)N1CCC2(CCCN2Cc2cnn(C)c2)CC1 | -2.27 |
| Cc1ccccc1C(C(=O)N(C)Cc1cnn(C)c1)N(C)C (stereo unspecified) | -0.837 |
| CC(C)OCCC(=O)NCCc1csc(N2CCCC2)n1 | -12.9 |
| CC(=O)N1CCN(C(=O)c2cc(-n3cnnn3)ccc2Cl)CC1 | 8.32 |
| CCOc1ccc(NC2CCN(C)C2=O)cn1 (stereo unspecified) | -3.7 |
| CCC1c2ccsc2CCN1C(=O)NCCc1ccccn1 (stereo unspecified) | -12.4 |
| c1cc(CN2CCCn3cnc(COCC4CC4)c3C2)ccn1 | 7.31 |
| O=C(C[C@@H]1COC[C@H]2CN(C3CCCC3)C[C@@H]12)NCc1cccnc1 | 6.84 |
| Cn1c(C(F)(F)F)nn(CCNC(=O)c2nc3ccccc3s2)c1=O | 1.79 |
| CSCC(CCO)NC(=O)Nc1ccc(C)cc1C (stereo unspecified) | 1.82 |
| Cc1cc(C(=O)N2CCC3(CC2)CC(c2cccnc2)C(=O)N3)no1 (stereo unspecified) | -133 |
| Cc1ccc(N2CCN(C(=O)COc3ncccn3)CC2)nn1 | -0.233 |

— ChEMBL document CHEMBL4513216, “Probing the Open Global Health Chemical Diversity Library for Multistage-Active Starting Points for Next-Generation Antimalarials” (ACS Infect Dis, 2020)
